A selection: hits, their analogues and other compounds. The true share with any hit is near 3.8%.
KCNK3 block: human KCNK3 channel inhibitors, primary screen, CHO cells, FluxOR thallium flux, B-score | Potassium channel subfamily K member 3 (Homo sapiens), O14649 | FluxOR fluorescence; active compounds read low | B-score at 10 µM | hit rate 0.84% among 340,000;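 active means B-score under library mean minus 4 SD, starting fluorescence ratio at most library mean plus 5 SD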;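 further: more negative B-score means stronger inhibition of thallium flux through KCNK3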
Target sequence (O14649 whole entry, looked up): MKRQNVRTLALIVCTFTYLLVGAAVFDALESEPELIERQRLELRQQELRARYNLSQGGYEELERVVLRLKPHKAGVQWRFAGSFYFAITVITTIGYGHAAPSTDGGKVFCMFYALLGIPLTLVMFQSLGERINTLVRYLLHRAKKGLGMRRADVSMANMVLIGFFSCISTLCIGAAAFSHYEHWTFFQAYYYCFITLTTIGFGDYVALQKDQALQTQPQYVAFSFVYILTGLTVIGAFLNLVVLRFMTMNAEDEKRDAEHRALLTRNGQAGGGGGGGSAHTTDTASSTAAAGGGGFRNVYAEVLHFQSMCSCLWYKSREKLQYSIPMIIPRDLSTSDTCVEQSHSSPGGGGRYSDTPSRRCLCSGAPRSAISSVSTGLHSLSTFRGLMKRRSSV
KCNQ1 act: potentiators or activators of KCNQ1 channel, primary screen, cell-based, thallium flux, high-throughput; Potassium voltage-gated channel subfamily KQT member 1 (Homo sapiens), P51787; CHO-K1 KCNQ1, thallium flux FluxOR fluorescence; active compounds read high; B-score at 10 µM; hit rate 0.35% among 310,000;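 active means fluorescence ratio B-score, a plate-corrected score, at least three library SD, with initial intensity B-score within 5 SD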
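Test system: CHO-K1 cells stably expressing KCNQ1 / Medium: assay buffer / Also added: depolarizing K+/Tl+ stimulus, K2SO4 and Tl2SO4 each 12.5 mM in 5x stock / Incubation: 90 min dye loading and 20 min compound exposure, both at room temperature / Signal: thallium influx via FluxOR fluorescence, kinetic imaging / Evaluation: B score of baseline-normalized fluorescence ratio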
hERG rescue: hERG rescue from dofetilide block, primary screen, cell-based, CHO-hERG, FluxOR thallium flux, dofetilide IC70. Voltage-gated inwardly rectifying potassium channel KCNH2 (Homo sapiens), Q12809. dofetilide IC70 present. activation (rescue from dofetilide block), less the hit threshold, % at 10 µM. hit rate 0.51% among 310,000. AID 1511, 2009;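 active means activation above the mean of controls blocked by dofetilide plus 5 SD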;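 further: thallium influx through hERG after potassium depolarization seen as dye fluorescence rise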
KCNK9 inh: KCNK9 potassium channel inhibitors, primary screen, HEK293 cells, thallium flux | Potassium channel subfamily K member 9 (Homo sapiens), Q9NPC2 | FluxOR thallium flux fluorescence; active compounds read low | B-score at 10 µM | hit rate 1.2% among 310,000;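 active means ratio B-score over 3 SD below the library mean, with starting fluorescence within 5 SD of its mean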;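 further: negative B-score means less thallium flux so channel inhibition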
Kir21 inh: inhibitors of mouse Kir2.1 inward-rectifier potassium channel; hit rate 0.85% among 310,000; B-score at 10 µM; HEK293-Kir2.1, FluxOR thallium flux fluorescence; active compounds read low; Inward rectifier potassium channel 2 (Mus musculus), P35561; AID 1672, 2009;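 active means fluorescence ratio B-score at or below minus 3 SD of library scores, with starting-brightness B-score within 2 SD, cut at about -4.2 in these data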;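 further: channel flux triggered by added potassium and thallium sulfate stimulus; B-score of peak minus minimum fluorescence over baseline after thallium stimulus; more negative B-score means stronger Kir2.1 block with less thallium influx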
KCNQ1 block: inhibitors of human KCNQ1 channel, primary screen, cell-based, thallium flux, high-throughput. CHO-K1 KCNQ1, FluxOR thallium flux fluorescence; active compounds read high. B-score at 10 µM. hit rate 1.3% among 310,000;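 active means compounds whose thallium flux B-score, printed positive for inhibition, exceeds three library SD while starting fluorescence stays within three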;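 further: channel opened by potassium depolarization with thallium stimulus after 20 min compound exposure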
KCNK3 confirm: retest of human KCNK3 channel inhibitors, confirmation, CHO cells, FluxOR thallium flux, triplicate | FluxOR fluorescence; 0% buffer, 100% carvedilol maximal block | hit rate 99% among 2,400 | ratio percent of control, % at 10 µM | shares compounds with KCNK3 block;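 active means ratio percent of control, averaged over triplicates, above buffer control mean plus 5 SD, cut at about 64% in these data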;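 further: ratio is the fluorescence rise from min to max over baseline after thallium stimulus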
KCNK3 noninduced: thallium flux inhibition in non-induced cells, primary screen, counter-screen for KCNK3 inhibitor project, cell-based, non-induced KCNK3 line, FluxOR thallium, triplicate. thallium flux ratio (lower = more inhibition) at 10 µM. hit rate 40% among 2,400. AID 651747, 2012. shares compounds with KCNK3 block. non-induced KCNK3 parental cells; active compounds read low;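 active means thallium flux ratio, averaged over three wells, more than 5 SD below the buffer control mean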;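 further: host cells are CHO cells without KCNK3 induction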
A number is an active result; n = inactive; x = no result shown.

SMILES	KCNK3 block	KCNQ1 act	hERG rescue	KCNK9 inh	Kir21 inh	KCNQ1 block	KCNK3 confirm	KCNK3 noninduced
Cc1nc(SC(C)C(=O)Nc2cccc(C(F)(F)F)c2)c2c(C)c(C(=O)O)sc2n1 (centres undefined)	n	n	n	n	n	n	x	x
C=C(c1cn(C(C)=O)c2ccccc12)c1cn(C(C)=O)c2ccccc12	-12	x	x	x	x	x	62	0.15
COc1ccc(C(=O)OCCOc2ccccc2C(C)=O)c(O)c1	-9.8	n	n	n	n	n	119	0.14
CCSc1nc2ccccc2c(=O)n1CCc1ccc(OC)c(OC)c1	-9.4	n	n	n	n	n	98	n
COc1cc(-c2n[nH]c(=S)n2/N=C/c2cccn2C)cc(OC)c1OC	n	n	n	n	n	n	x	x
CCCCC(=O)Nc1cccc(-c2nnc(-c3ccccc3)o2)c1	n	n	n	-6.7	n	n	123	n
C=CCSc1nc(N(CC)CC)c2sccc2n1	-10	n	n	n	n	n	121	n
Cc1sc2nc(C3CC3)nc(N3CCN(C(=O)c4ccc(Cl)cc4)CC3)c2c1C	-13	n	n	n	n	6	96	0.15
Cc1ccccc1-c1nnn(Cc2ccc(F)cc2Cl)n1	-9	n	n	n	n	n	101	n
CN(C)S(=O)(=O)c1cccc(-c2nnc3n2CCCCC3)c1	n	n	n	n	n	n	x	x
CCOC(=O)c1cnc2ccc(OC)cc2c1Nc1ccc2c(c1)OCCO2	-12	n	n	n	n	n	135	0.16
COc1ccc(C(=O)C2CCCN(C(=O)c3ccccc3C(C)=O)C2)cc1F (centres undefined)	n	n	n	n	n	n	x	x
CCCCOc1ccc2ccccc2c1C=O	-15	n	n	n	n	n	129	n
CC1CCN(C(CNS(=O)(=O)c2ccccc2)c2ccccc2)CC1 (centres undefined)	-13	x	x	x	x	x	61	n
CCN(CC)CCNC(=O)c1ccc(NC(=O)c2cn(-c3ccc(F)cc3)nc2-c2cccc(OC)c2)cc1	-9	n	n	n	-5.5	11	111	0.15
Cc1c(C(=O)N(C)Cc2ccccc2)oc2c(Cl)cccc12	-11	n	n	n	n	n	110	n
Cc1nn(-c2cccc(C(F)(F)F)c2)c(=O)c2ccccc12	-9	n	n	n	n	n	114	0.16
Cc1ccc(-n2nc(C)c3c2C(Br)C(C)(C)CC3=O)nc1 (centres undefined)	n	x	x	x	x	x	x	x
Cc1cccc(NC(=O)CSc2nnc3ccc(-c4ccccn4)nn23)c1	n	n	n	n	n	n	x	x
COC(=O)CNc1nc(Cl)nc(NC2CCCCC2)n1	n	n	n	n	n	n	x	x
Cc1cccc(OCCCSc2nc3ccccc3[nH]2)c1	-8.9	n	n	n	n	n	126	0.12
CN(C)CC/C=C1/c2cc(F)ccc2CSc2ccc(F)cc21	n	n	n	n	n	n	x	x
Cc1ccc(NC(=O)/C=C/c2ccco2)cc1S(=O)(=O)N1CCCCCC1	-9.4	n	n	n	n	n	124	0.12
COC(=O)COc1ccc(Cl)cc1C1Nc2ccccc2C(=O)N1c1ccc(OC)cc1 (centres undefined)	n	n	n	-8	n	n	122	0.16
COc1cccc(CC(NC(C)=O)C(=O)NC2CCN(C(=O)c3ccc(Cl)cc3)CC2)c1OC (centres undefined)	n	n	n	n	n	n	x	x
SMILES	KCNK3 block	KCNQ1 act	hERG rescue	KCNK9 inh	Kir21 inh	KCNQ1 block	KCNK3 confirm	KCNK3 noninduced
Cc1ccc(C(=O)Nc2cccc(-c3nc4ncccc4o3)c2)cc1	-10	n	n	n	n	n	90	n
CC(=O)c1ccc(NC(=S)NN2C(C)CCCC2C)cc1 (centres undefined)	n	n	n	n	n	n	x	x
CCc1c(C)sc(NC(=O)Cc2ccccc2C)c1C(=O)N1CCOCC1	n	n	n	n	n	n	x	x
COC(=O)C(Cc1csc2ccc(Cl)cc12)NC(=O)c1ccc(Cl)cc1 (centres undefined)	-10	n	n	n	n	n	140	0.14
COc1cccc(CN2CC(C(=O)N(C)Cc3ccnc4ccccc34)CCC2=O)c1 (centres undefined)	n	n	n	n	n	n	x	x
Cc1[nH]c2ccccc2c1C(=O)CSc1nc2ccccc2c(=O)n1-c1ccccc1F	x	n	n	n	n	n	x	x
O=C(O)Cc1ccc(NC(=O)Nc2ccc3c(c2)OCO3)cc1	n	n	n	n	n	n	x	x
Cc1ccc(CNC(=O)COc2ccc(C(=O)c3ccc(F)cc3)cc2)cc1	n	n	n	n	n	n	x	x
CCOC(=O)c1ccccc1NC(=O)COC(=O)CC1CCCCC1	-9.7	n	n	n	n	n	105	0.15
COc1ccc(CCNC(=O)CSc2cn(Cc3cccc(C)c3)c3ccccc23)cc1OC	-9.2	n	n	n	n	n	105	n
O=C(CN1C(=O)NC2(CCCCC2)C1=O)Nc1ccc2[nH]c(=O)[nH]c2c1	n	x	x	x	x	x	x	x
Cc1ccc(NC(=O)c2ccc(F)cc2)cc1S(=O)(=O)N1CCCCCC1	-11	n	n	n	n	n	101	n
CC(C)CN(C(=O)CCCOc1ccc(Cl)cc1Cl)c1c(N)n(Cc2ccccc2)c(=O)[nH]c1=O	n	n	n	n	n	n	x	x
CCCNC(=O)CCCN1C(=O)c2ccccc2Sc2ncccc21	n	n	n	n	n	n	x	x
Cc1nc(N2CCOCC2)c2c(C)c(C(=O)Nc3ccccc3Cl)sc2n1	n	n	n	n	n	n	x	x
COc1ccc(Cl)cc1-n1c(=S)sc2c(=O)[nH]c(SCC(=O)C(C)(C)C)nc21	-9	n	n	n	n	n	88	0.14
NC(=O)COC(=O)c1ccccc1Nc1ccc(SC(F)F)cc1	n	n	n	n	n	n	x	x
